Tests used:
[1] = Retention time of the compound in Sprague-Dawley rat bile treated with gambogic acid at 4 mg/kg, iv measured over 24 hrs by LC-DAD-MS/MS analysis; assay type: ADME, organism-based; parameters: dose 4 mg/kg, route intravenous; details: in vivo
How it was run: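 SD rats, n=4, bile-duct cannulated under chloral hydrate and allowed 1 h recovery. GA 4 mg/kg i.v.; bile collected on ice, pooled 0–24 h. C18 LC-DAD-MS/MS at 0.25 mL/min with acetonitrile gradient (38% to 80%) in 10 mM ammonium acetate, 40 °C, negative ESI.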

[2] = Drug level in PBS buffer treated with gambogic acid at 50 uM preincubated for 10 mins followed by NADPH addition measured after 1 hr by LC-DAD-MS/MS analysis in absence of liver microsomes; assay type: physicochemical
How it was run: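 Control incubation with no microsomes: GA 50 μM (added in 5.0 μL acetonitrile) in 0.1 M PBS pH 7.4, 1.0 mL, preincubated 10 min at 37 °C with shaking. NADPH added to 6.0 mM final, then 1 h at 37 °C, duplicate. Stopped with ice-cold acetonitrile, centrifuged, supernatant dried under N2, reconstituted in mobile phase. LC-MS/MS with negative ESI, isocratic 65% acetonitrile.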

[3] = Drug level in Sprague-Dawley rat feces treated with gambogic acid at 4 mg/kg, iv measured over 24 hrs by LC-DAD-MS/MS analysis; assay type: ADME, organism-based; parameters: dose 4 mg/kg, route intravenous; details: in vivo
How it was run: (§1)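 SD rats (250 ± 20 g), n=4, given GA 4 mg/kg i.v. via tail vein in 2 mL; feces pooled 0–24 h and stored at −20 °C. Feces (0.6 g) homogenized in 50% acetonitrile, sonicated, centrifuged, filtered, then ethyl acetate extraction. Analysed by C18 LC-DAD-MS/MS (gradient 38–80% acetonitrile, 10 mM ammonium acetate, 40 °C), negative ESI.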

[4] = Drug level in rat liver microsomes assessed as CYP450-mediated compound formation treated with gambogic acid at 50 uM preincubated for 10 mins followed by NADPH addition measured after 1 hr by LC-DAD-MS/MS analysis; assay type: ADME
How it was run: (§2)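 GA 50 µM with rat liver microsomes 1.0 mg/mL in 0.1 M PBS pH 7.4, pre-incubated 10 min at 37 °C. Started with NADPH (6.0 mM final) and run 1 h at 37 °C. Controls lacked NADPH or microsomes; duplicate. Stopped with ice-cold acetonitrile, centrifuged, supernatant dried and reconstituted. Isocratic LC (65% acetonitrile), negative-ion ESI MS/MS.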

[5] = test system: Plasma; test: Drug level in Sprague-Dawley rat plasma treated with gambogic acid at 4 mg/kg, iv measured over 4 hrs by LC-DAD-MS/MS analysis; assay type: ADME, organism-based; parameters: dose 4 mg/kg, route intravenous; details: in vivo
How it was run: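 Six SD rats given GA 4 mg/kg i.v. via tail vein. Tail blood taken into heparin at 0.033–4 h; plasma separated at 3000 × g, 4 °C, and pooled 0–4 h. 1 mL extracted with 4 mL ethyl acetate, dried, reconstituted. Isocratic 68% acetonitrile, LC-MS/MS in negative ESI.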

[6] = Drug level in intestine (unknown origin) treated with gambogic acid; assay type: ADME, tissue-based
How it was run: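 Intestinal contents from undosed rats homogenized in 5 mL water. 100 μL of 1.0 mg/mL GA solution added, incubated about 24 h at 37 °C, duplicate. 1.0 mL extracted with ethyl acetate. LC-MS/MS with negative ESI, SIM at m/z 709.3 plus full and product-ion scans, acetonitrile gradient 50–90%.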

[7] = Drug level in Sprague-Dawley rat gut treated with gambogic acid at 4 mg/kg, iv; assay type: ADME, organism-based; parameters: dose 4 mg/kg, route intravenous; details: in vivo
[8] = Retention time of the compound in Sprague-Dawley rat feces treated with gambogic acid at 4 mg/kg, iv measured over 24 hrs by LC-DAD-MS/MS analysis; assay type: ADME, organism-based; parameters: dose 4 mg/kg, route intravenous; details: in vivo; how it was run: as §1
[9] = test system: Plasma; test: Drug level in Sprague-Dawley rat plasma at 4 mg/kg, iv measured over 4 hrs by LC-DAD-MS/MS analysis; assay type: ADME, organism-based; parameters: dose 4 mg/kg, route intravenous; details: in vivo
How it was run: (§3)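 Six SD rats dosed 4 mg/kg GA i.v. via tail vein. Tail-vein blood taken before and 0.033–4 h post-dose into heparinized tubes, centrifuged 3000 × g 10 min at 4 °C, and plasma pooled 0–4 h. 1 mL extracted with 4 mL ethyl acetate, dried under N2 at 40 °C, reconstituted. Isocratic C18 LC (68% acetonitrile), negative-ion ESI MS/MS.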

[10] = Drug metabolism in rat liver microsomes assessed as CYP450-mediated 10-OHGA formation at 50 uM preincubated for 10 mins followed by NADPH addition measured after 1 hr by LC-DAD-MS/MS analysis; assay type: ADME; how it was run: as §2
[11] = test system: Liver microsome; test: Drug metabolism in rat liver microsomes assessed as glucuronidation product formation at 50 uM preincubated for 10 mins followed by UDPGA addition for 2 hrs measured 1 hr post beta-glucuronidase treatment by LC-MS/MS analysis; assay type: ADME
How it was run: (§4)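 Dried UDPGA microsomal incubate reconstituted in 0.1 M Tris pH 6.8. For enzymatic hydrolysis, about 830 units β-glucuronidase, 37 °C for 1 h; control without enzyme. For alkaline hydrolysis, with or without 0.5 M NaOH (10 µL), 2 h at room temperature, then neutralized with acetic acid to about pH 7. Analyzed by LC-MS/MS.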

[12] = Drug level in Sprague-Dawley rat urine at 4 mg/kg, iv measured over 24 hrs by LC-DAD-MS/MS analysis; assay type: ADME, organism-based; parameters: dose 4 mg/kg, route intravenous; details: in vivo
How it was run: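 Urine collected from four SD rats and pooled 0–24 h after 4 mg/kg GA i.v. via tail vein; stored -20 °C until LC-MS/MS analysis (negative-ion ESI).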

[13] = Drug metabolism in Sprague-Dawley rat bile assessed as formation of 10-beta sulfonic gambogic acid at 4 mg/kg, iv measured over 24 hrs by LC-DAD-MS/MS analysis; assay type: ADME, organism-based; parameters: dose 4 mg/kg, route intravenous; details: in vivo
How it was run: (§5)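 Four SD rats bile-duct cannulated under chloral hydrate anesthesia, allowed 1 h recovery, pre-dose bile taken. Dosed 4 mg/kg GA i.v. Bile collected on ice and pooled 0–24 h, stored -20 °C. Gradient C18 LC (acetonitrile/10 mM ammonium acetate), 40 °C column, negative-ion ESI MS/MS.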

[14] = Drug metabolism in intestine (unknown origin) assessed as 10-beta sulfonic gambogic acid formation; assay type: ADME, tissue-based
How it was run: (§6)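 Intestinal contents from undosed rats homogenized in 5 mL water, spiked with 100 µL of 1.0 mg/mL GA, incubated at 37 °C about 24 h, in duplicate. 1 mL extracted with ethyl acetate. LC-MS/MS in negative ESI with SIM at m/z 709.3.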

[15] = Drug metabolism in Sprague-Dawley rat feces assessed as formation of 9,10-epoxyl-gambogic acid at 4 mg/kg, iv measured over 24 hrs by LC-DAD-MS/MS analysis; assay type: ADME, organism-based; parameters: dose 4 mg/kg, route intravenous; details: in vivo
How it was run: (§7)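 SD rats (250 ± 20 g), 4 mg/kg GA injection given i.v. via tail vein in 2 mL; feces from four rats pooled 0–24 h, stored -20 °C. Feces (0.6 g) homogenized in acetonitrile-water 50:50, sonicated, centrifuged, filtered, then extracted with ethyl acetate, dried under N2 at 40 °C, reconstituted in mobile phase. Gradient C18 LC, negative-ion ESI MS/MS.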

[16] = test system: Liver microsome; test: Drug metabolism in rat liver microsomes assessed as glucuronidation product formation at 50 uM preincubated for 10 mins followed by UDPGA addition measured after 2 hrs by LC-MS/MS analysis; assay type: ADME
How it was run: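 GA 50 µM with alamethicin-treated rat liver microsomes 1.0 mg/mL and saccharic acid-1,4-lactone 6 mM in 0.05 M Tris-HCl pH 7.4, pre-incubated 10 min at 37 °C. Started with UDPGA (6.0 mM) and run 2 h at 37 °C. Controls lacked UDPGA or microsomes; duplicate. Acetonitrile quench, gradient LC, negative-ion ESI MS/MS.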

[17] = Drug level in Sprague-Dawley rat feces at 4 mg/kg, iv measured over 24 hrs by LC-MS/MS analysis; assay type: ADME, organism-based; parameters: dose 4 mg/kg, route intravenous; details: in vivo; how it was run: as §7
[18] = Drug metabolism in Sprague-Dawley rat feces assessed as formation of glucuronidation product at 4 mg/kg, iv measured over 24 hrs by LC-DAD-MS/MS analysis; assay type: ADME, organism-based; parameters: dose 4 mg/kg, route intravenous; details: in vivo; how it was run: as §7
[19] = Drug metabolism in Sprague-Dawley rat gut assessed as formation of 10-beta sulfonic gambogic acid at 4 mg/kg, iv; assay type: ADME, organism-based; parameters: dose 4 mg/kg, route intravenous; details: in vivo
[20] = Drug metabolism in rat liver microsomes assessed as CYP450-mediated 9,10-epoxyl-gambogic acid formation at 50 uM preincubated for 10 mins followed by NADPH addition measured after 1 hr by LC-DAD-MS/MS analysis; assay type: ADME; how it was run: as §2
[21] = Drug metabolism in Sprague-Dawley rat bile assessed as 10-alpha sulfonic gambogic acid formation of at 4 mg/kg, iv measured over 24 hrs by LC-DAD-MS/MS analysis; assay type: ADME, organism-based; parameters: dose 4 mg/kg, route intravenous; details: in vivo; how it was run: as §5
[22] = Retention time of the compound in Sprague-Dawley rat bile at 4 mg/kg, iv measured over 24 hrs by LC-DAD-MS/MS analysis; assay type: ADME, organism-based; parameters: dose 4 mg/kg, route intravenous; details: in vivo; how it was run: as §5
[23] = test system: Liver microsome; test: Drug metabolism in rat liver microsomes assessed as glucuronidation product formation at 50 uM preincubated for 10 mins followed by UDPGA addition for 2 hrs measured 2 hrs post NaOH treatment by LC-MS/MS analysis; assay type: ADME; how it was run: as §4
[24] = Drug metabolism in Sprague-Dawley rat gut assessed as formation of 10-alpha sulfonic gambogic acid at 4 mg/kg, iv; assay type: ADME, organism-based; parameters: dose 4 mg/kg, route intravenous; details: in vivo
[25] = Drug metabolism in intestine (unknown origin) assessed as 10-alpha sulfonic gambogic acid formation; assay type: ADME, tissue-based; how it was run: as §6
[26] = Drug excretion in Sprague-Dawley rat feces at 2 mg/kg, iv measured within 48 hrs; assay type: ADME, organism-based; parameters: dose 2 mg/kg, route intravenous; details: read-out: Drug excretion
[27] = Drug metabolism in rat liver microsomes assessed as SULT-mediated sulfonation; assay type: ADME
[28] = Drug metabolism in Sprague-Dawley rat feces assessed as 10-OHGA formation at 4 mg/kg, iv measured over 24 hrs by LC-DAD-MS/MS analysis; assay type: ADME, organism-based; parameters: dose 4 mg/kg, route intravenous; details: in vivo; how it was run: as §7
[29] = test system: Liver microsome; test: Drug metabolism in rat liver microsomes assessed as 9,10-epoxyl-gambogic acid formation at 50 uM preincubated for 10 mins by LC-MS/MS analysis in absence of NADPH; assay type: ADME; how it was run: as §2
[30] = test system: Plasma; test: Drug metabolism in Sprague-Dawley rat plasma assessed as 10-OHGA formation at 4 mg/kg, iv measured over 4 hrs by LC-DAD-MS/MS analysis; assay type: ADME, organism-based; parameters: dose 4 mg/kg, route intravenous; details: in vivo; how it was run: as §3
[31] = test system: Liver microsome; test: Drug level in rat liver microsomes treated with gambogic acid at 50 uM preincubated for 10 mins followed by UDPGA addition measured after 2 hrs by LC-MS/MS analysis; assay type: ADME
How it was run: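 Rat liver microsomes 1.0 mg/mL pretreated with alamethicin 50 μg/mg protein. GA 50 μM, saccharic acid-1,4-lactone 6 mM, in 0.05 M Tris-HCl pH 7.4. Preincubated 10 min at 37 °C, started with UDPGA (6.0 mM final), run 2 h at 37 °C, duplicate. Quenched with ice-cold acetonitrile. LC-MS/MS in negative ESI with acetonitrile gradient 50–95%.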

## CC(C)=CCC[C@]1(C)C=Cc2c(O)c3c(c(CC=C(C)C)c2O1)O[C@]12C(C3=O)C(O)[C@@H]3C[C@H]1C(C)(C)O[C@@]2(C/C=C(/C)C(=O)O)C3=O (some centres undefined)
[1]
  Retention_time: 39.5 min
[2]
  Drug metabolism: metabolite_detected
[3]
  Drug metabolism: metabolite_detected
[4]
  Drug metabolism: metabolite_detected
[5]
  Drug metabolism: metabolite_detected

## CC(C)=CCC[C@]1(C)C=Cc2c(O)c3c(c(CC=C(C)C)c2O1)O[C@]12[C@H]4C[C@H](C(=O)[C@]1(C/C=C(/C)C(=O)O[C@@H]1O[C@H](CO)[C@@H](O)[C@H](O)[C@H]1O)OC4(C)C)C1OC12C3=O (some centres undefined)
[1]
  Retention_time: 39 min

## CC(C)=CCC[C@]1(C)C=Cc2c(O)c3c(c(CC=C(C)C)c2O1)O[C@]12C(C3=O)[C@H](S(=O)(=O)O)[C@@H]3C[C@H]1C(C)(C)O[C@@]2(C/C=C(/C)C(=O)O)C3=O (some centres undefined)
[6]
  Drug metabolism: metabolite_detected
[7]
  Drug metabolism: metabolite_detected
[8]
  Retention_time: 16.9 min

## CC(C)=CCC[C@]1(C)C=Cc2c(O)c3c(c(CC=C(C)C)c2O1)O[C@]12C(=C[C@@H]4C[C@H]1C(C)(C)O[C@@]2(C/C=C(/C)C(=O)O)C4=O)C3=O [GAMBOGIC ACID]
[9]
  Drug uptake: Active
[10]
  Drug metabolism: metabolite_detected
[11]
  Drug metabolism: metabolite_not_detected
[12]
  Drug uptake: Not Active
[13]
  Drug metabolism: metabolite_not_detected
[14]
  Drug metabolism: metabolite_detected
[15]
  Drug metabolism: metabolite_detected
[16]
  Drug metabolism: metabolite_detected
[17]
  Drug uptake: Active
[18]
  Drug metabolism: metabolite_detected
[19]
  Drug metabolism: metabolite_detected
[20]
  Drug metabolism: metabolite_detected
[21]
  Drug metabolism: metabolite_not_detected
[22]
  Retention_time: 44.8 min
[23]
  Drug metabolism: metabolite_not_detected
[24]
  Drug metabolism: metabolite_detected
[25]
  Drug metabolism: metabolite_detected
[26]
  dose excreted at 48 h: 1.04%
[27]
  Drug metabolism: metabolite_not_detected
[28]
  Drug metabolism: metabolite_detected
[29]
  Drug metabolism: metabolite_not_detected
[30]
  Drug metabolism: metabolite_detected

## CC(C)=CCC[C@]1(C)C=Cc2c(O)c3c(c(CC=C(C)C)c2O1)O[C@]12C(=C[C@@H]4C[C@H]1C(C)(C)O[C@@]2(C/C=C(/C)C(=O)O[C@@H]1O[C@H](C(=O)O)[C@@H](O)[C@H](O)[C@H]1O)C4=O)C3=O
[1]
  Retention_time: 23.6 min
[31]
  Drug metabolism: metabolite_detected
[3]
  Drug metabolism: metabolite_detected

Reference: ChEMBL document CHEMBL3526153, “Metabolism of gambogic acid in rats: a rare intestinal metabolic pathway responsible for its final disposition” (Drug Metab Dispos, 2011)
